For one experiment, the system named is Bacillus licheniformis. Description: Compound was tested for inhibition of Bacillus licheniformis 749/C, class A of beta-Lactamases. The experiment is classed as functional, organism-based.
Experiment [1] has as its system Citrobacter freundii. Put plainly: (§1) Compound was tested for inhibition of Citrobacter freundii 1928 in combination with Ceftriaxone (expressed in MIC). The experiment is classed as functional, organism-based.
Experiment [2] concerns Enterobacter cloacae. Description: Compound was tested for inhibition of Ent. cloacae 908R in combination with Ceftriaxone (expressed in MIC). The experiment is classed as functional, organism-based. The gist of the method:
(§2)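 MICs determined by serial 2-fold dilution in Mueller-Hinton broth with an inoculum of approximately 10⁵ cfu/mL. The test compound was combined with ceftriaxone.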

The subject of experiment [3] is Pseudomonas aeruginosa. Put plainly: Compound was tested for inhibition of Pseudomonas aeruginosa 18SH in combination with Ceftriaxone (expressed in MIC). The experiment is classed as functional, organism-based. The gist of the method:
as §2

Experiment [4] has as its system Citrobacter freundii. Description: Compound was tested for inhibition of Citrobacter freundii 1928 in combination with Ceftriaxone. The experiment is classed as functional. The gist of the method:
as §2

Experiment [5] has as its system Enterobacter cloacae. Description: Compound was tested for inhibition of Ent. cloacae 908R in combination with Ceftriaxone. The experiment is classed as functional. The gist of the method:
as §2

Experiment [6] deals with Pseudomonas aeruginosa. Put plainly: Compound was tested for inhibition of Pseudomonas aeruginosa 18SH in combination with Ceftriaxone. The experiment is classed as functional. The gist of the method: as §2
The nature of experiment [7]: (§3) Compound was tested for inhibition of TEM-3, class A of beta-lactamases. The experiment is classed as functional, Escherichia coli.
The nature of experiment [8]: (§4) Compound was tested for inhibition of pTEM-3 from Escherichia coli in combination with Ceftriaxone. The experiment is classed as functional. The gist of the method:
as §2

Experiment [9] can be described thus: (§5) Compound was tested for inhibition of pTEM-4 from Escherichia coli in combination with Ceftriaxone. The experiment is classed as functional. The gist of the method: as §2
The nature of experiment [10]: (§6) Compound was tested for inhibition of TEM-1, class A of beta-lactamases. The experiment is classed as functional, Escherichia coli.
Experiment [11] addresses Beta-lactamase (Escherichia coli K-12, UniProt P00811). Put plainly: Compound was tested for inhibition of Escherichia coli AmpC, class C of Beta-lactamase.
The target in experiment [12] is Beta-lactamase (Bacillus licheniformis, UniProt P00808). Put plainly: Compound was tested for inhibition of Bacillus licheniformis 749/C, class A of Beta-lactamase.
In experiment [13] the target is Beta-lactamase (Pseudomonas aeruginosa (strain ATCC 15692 / PAO1 / 1C / PRS 101 / LMG12228), UniProt P24735). Description: Compound was tested for inhibition of Pseudomonas aeruginosa 18SH, class C of Beta-lactamase.
Experiment [14] addresses Beta-lactamase (Citrobacter freundii, UniProt P05193). Put plainly: Compound was tested for inhibition of Citrobacter freundii 1928, class C of Beta-lactamase.
The nature of experiment [15]: Compound was tested for inhibition of Penicillin-binding protein 2x from Streptococcus pneumoniae. The procedure, abridged:
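S. pneumoniae PBP 2x was assayed as recombinant soluble protein. IC₅₀ values are reported in µM.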

The target in experiment [16] is T1, Penicillin-binding protein 1B (Escherichia coli K-12, UniProt P02919).
T1 sequence (P02919 whole entry): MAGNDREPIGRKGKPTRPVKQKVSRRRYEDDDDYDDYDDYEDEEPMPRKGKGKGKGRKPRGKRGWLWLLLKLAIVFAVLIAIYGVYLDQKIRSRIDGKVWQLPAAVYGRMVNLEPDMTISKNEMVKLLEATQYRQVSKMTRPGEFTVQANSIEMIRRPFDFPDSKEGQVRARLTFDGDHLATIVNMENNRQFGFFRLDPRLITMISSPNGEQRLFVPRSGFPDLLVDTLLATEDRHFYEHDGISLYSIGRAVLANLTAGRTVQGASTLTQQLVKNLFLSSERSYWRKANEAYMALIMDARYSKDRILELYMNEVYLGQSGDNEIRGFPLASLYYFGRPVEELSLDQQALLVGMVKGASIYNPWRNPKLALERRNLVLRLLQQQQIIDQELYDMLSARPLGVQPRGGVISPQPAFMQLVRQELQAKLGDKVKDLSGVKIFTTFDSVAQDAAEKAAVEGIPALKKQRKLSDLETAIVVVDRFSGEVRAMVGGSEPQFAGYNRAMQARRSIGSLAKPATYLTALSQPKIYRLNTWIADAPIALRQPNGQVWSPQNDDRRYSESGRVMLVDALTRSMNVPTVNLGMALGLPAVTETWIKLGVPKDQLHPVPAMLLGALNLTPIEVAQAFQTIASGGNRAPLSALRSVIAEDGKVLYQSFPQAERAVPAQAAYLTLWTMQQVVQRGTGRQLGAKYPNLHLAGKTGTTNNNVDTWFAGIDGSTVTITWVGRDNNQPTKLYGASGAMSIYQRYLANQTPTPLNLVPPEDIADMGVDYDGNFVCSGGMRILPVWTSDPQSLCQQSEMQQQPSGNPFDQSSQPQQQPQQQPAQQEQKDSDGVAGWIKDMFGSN
Put plainly: Compound was tested for inhibition of Penicillin-binding protein 1b from Escherichia coli. The procedure, abridged: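 Penicillin binding was assayed on membrane fragments from E. coli W3110 or S. aureus Schoch, using ¹⁴C-labeled benzylpenicillin as the probe. IC₅₀ values are reported in µM.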

Experiment [17] is described as follows: as §6. On the set-up: species or system Escherichia coli.
Experiment [18] in a line: as §3. On the set-up: species or system Escherichia coli.
For experiment [19], the system named is Escherichia coli. Described as §4. The gist of the method:
as §2

For experiment [20], the system named is Escherichia coli. Described as §5. The gist of the method: as §2
The subject of experiment [21] is Citrobacter freundii. Put plainly: Compound was tested for inhibition of Citrobacter freundii 1928 in combination with Ceftriaxone; Not active. The experiment is classed as functional, organism-based. The gist of the method:
as §2

The target of experiment [22] is Penicillin-binding protein 4 (Staphylococcus aureus, UniProt P72355). Description: Compound was tested for inhibition of Penicillin-binding protein 4 from Staphylococcus aureus (Schoch).
Experiment [23] can be described thus: Compound was tested for inhibition of Penicillin-binding protein 1 from Staphylococcus aureus (Schoch).
The subject of experiment [24] is Citrobacter freundii. Described as §1. The experiment is classed as functional, organism-based. The procedure, abridged:
as §2
The source holds these as a separate data set.

Experiment [25] in a line: Compound was tested for inhibition of pTEM-3 from Escherichia coli in combination with Ceftriaxone (expressed in MIC). The gist of the method: as §2
Experiment [26] in a line: Compound was tested for inhibition of pTEM-4 from Escherichia coli in combination with Ceftriaxone; NA = Not active. The procedure, abridged: as §2

Experimental findings from ChEMBL document CHEMBL1129642, “Design, synthesis, and evaluation of 2 beta-alkenyl penam sulfone acids as inhibitors of beta-lactamases” (J Med Chem, 1996) are described below.

Activity calls are given as the source filed them. The calls are words filed in the database; no cut-off is given here. Some results are limits rather than exact numbers.

Chain of Beta-lactamase (Escherichia coli K-12, UniProt P00811) (P00811 whole entry): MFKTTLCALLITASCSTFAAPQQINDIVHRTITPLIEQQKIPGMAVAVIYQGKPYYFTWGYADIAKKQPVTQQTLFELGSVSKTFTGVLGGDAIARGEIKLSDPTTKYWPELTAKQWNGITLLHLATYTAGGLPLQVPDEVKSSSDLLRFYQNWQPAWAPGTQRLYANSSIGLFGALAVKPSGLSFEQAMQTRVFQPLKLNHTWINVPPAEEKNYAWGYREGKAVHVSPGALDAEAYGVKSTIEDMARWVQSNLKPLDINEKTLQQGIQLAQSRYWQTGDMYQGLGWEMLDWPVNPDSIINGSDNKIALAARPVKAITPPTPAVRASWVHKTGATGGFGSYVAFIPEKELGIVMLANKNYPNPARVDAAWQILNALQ
Chain of Beta-lactamase (Citrobacter freundii, UniProt P05193) (P05193 whole entry): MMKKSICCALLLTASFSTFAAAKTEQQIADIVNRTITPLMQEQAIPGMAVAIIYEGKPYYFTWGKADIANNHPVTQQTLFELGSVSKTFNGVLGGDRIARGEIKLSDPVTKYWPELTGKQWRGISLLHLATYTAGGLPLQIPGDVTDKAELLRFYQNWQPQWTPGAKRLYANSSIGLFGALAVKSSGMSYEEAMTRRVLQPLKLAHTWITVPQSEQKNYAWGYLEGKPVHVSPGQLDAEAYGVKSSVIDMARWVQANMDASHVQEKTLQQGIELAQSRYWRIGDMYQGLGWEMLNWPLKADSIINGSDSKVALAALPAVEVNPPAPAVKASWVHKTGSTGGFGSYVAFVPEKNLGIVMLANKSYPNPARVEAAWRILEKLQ
Chain of Beta-lactamase (Pseudomonas aeruginosa (strain ATCC 15692 / PAO1 / 1C / PRS 101 / LMG12228), UniProt P24735) (P24735 whole entry): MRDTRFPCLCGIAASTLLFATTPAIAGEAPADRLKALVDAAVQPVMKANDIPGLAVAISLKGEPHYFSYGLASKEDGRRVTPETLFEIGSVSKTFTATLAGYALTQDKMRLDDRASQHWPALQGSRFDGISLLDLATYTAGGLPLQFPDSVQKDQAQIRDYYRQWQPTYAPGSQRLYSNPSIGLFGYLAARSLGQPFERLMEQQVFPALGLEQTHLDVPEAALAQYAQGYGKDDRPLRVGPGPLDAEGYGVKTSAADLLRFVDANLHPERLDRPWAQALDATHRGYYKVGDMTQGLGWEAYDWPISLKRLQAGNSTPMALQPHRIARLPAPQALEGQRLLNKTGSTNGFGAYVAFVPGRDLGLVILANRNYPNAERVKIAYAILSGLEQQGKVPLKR
Chain of Beta-lactamase (Bacillus licheniformis, UniProt P00808) (P00808 whole entry): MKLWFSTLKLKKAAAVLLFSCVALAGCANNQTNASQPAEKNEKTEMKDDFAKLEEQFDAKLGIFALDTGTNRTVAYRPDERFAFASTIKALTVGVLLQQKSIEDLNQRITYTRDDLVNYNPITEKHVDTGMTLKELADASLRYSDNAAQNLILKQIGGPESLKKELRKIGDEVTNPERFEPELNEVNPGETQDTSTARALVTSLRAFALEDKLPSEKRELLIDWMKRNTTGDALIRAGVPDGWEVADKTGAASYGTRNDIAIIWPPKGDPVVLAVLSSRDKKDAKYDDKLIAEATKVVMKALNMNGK
Chain of Penicillin-binding protein 4 (P72355 whole entry): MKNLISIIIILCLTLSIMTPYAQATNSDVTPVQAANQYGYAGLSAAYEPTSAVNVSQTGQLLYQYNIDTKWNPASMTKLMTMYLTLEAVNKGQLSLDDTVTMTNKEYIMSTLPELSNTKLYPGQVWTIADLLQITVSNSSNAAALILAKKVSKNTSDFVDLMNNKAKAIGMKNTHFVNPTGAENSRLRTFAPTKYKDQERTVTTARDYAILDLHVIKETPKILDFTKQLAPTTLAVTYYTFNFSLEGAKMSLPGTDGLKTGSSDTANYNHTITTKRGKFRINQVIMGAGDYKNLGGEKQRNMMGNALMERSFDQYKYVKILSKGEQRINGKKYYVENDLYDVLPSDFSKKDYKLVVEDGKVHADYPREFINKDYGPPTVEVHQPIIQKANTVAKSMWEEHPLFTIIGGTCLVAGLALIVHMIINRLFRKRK

Usually IC50 stands for the concentration at which inhibition is half-maximal. `C[C@]1(/C=C\C#N)[C@H](C(=O)O)N2C(=O)C[C@H]2S1(=O)=O`: the IC50 in the experiment on Bacillus licheniformis worked out at 0.32 µM. For the same compound, the MIC amounted to 2 µg/mL in the experiment with Citrobacter freundii [1], 4 µg/mL with Enterobacter cloacae [2] and 16 µg/mL with Pseudomonas aeruginosa [3].
`CON(C)C(=O)/C=C\[C@@]1(C)[C@H](C(=O)[O-])N2C(=O)C[C@H]2S1(=O)=O.[Na+]`: the IC50 with Bacillus licheniformis was found to be 4.4 µM; in [7], 0.18 µM; in [10] it was 12 µM. Also, the MIC in the experiment on Citrobacter freundii [4] was 8 µg/mL; with Enterobacter cloacae [5], 16 µg/mL; in the experiment with Pseudomonas aeruginosa [6] it was greater than 16 µg/mL; in experiment [8] it was 0.5 µg/mL; in [9] it was 2 µg/mL.
On to `C[C@]1(/C=C/c2nnco2)[C@H](C(=O)[O-])N2C(=O)C[C@H]2S1(=O)=O.[Na+]`, for which the IC50 in the experiment with Bacillus licheniformis came out at 1.7 µM; in experiment [7], 0.22 µM; in experiment [10], 12 µM. Also, the MIC in the experiment with Citrobacter freundii [4] was determined as 4 µg/mL; in the experiment on Enterobacter cloacae [5], 8 µg/mL; in the experiment on Pseudomonas aeruginosa [6] it was 16 µg/mL; in [8] it was 0.5 µg/mL; in [9] it was 2 µg/mL.
On to `C[C@]1(C=CCO)[C@H](C(=O)[O-])N2C(=O)C[C@H]2S1(=O)=O.[Na+]`, for which the IC50 in the experiment on Bacillus licheniformis amounted to 3.6 µM; in experiment [7], 0.6 µM; in experiment [10], 6.5 µM. In addition, the MIC with Citrobacter freundii [4] is 8 µg/mL; in the experiment on Enterobacter cloacae [5], 8 µg/mL; in the experiment with Pseudomonas aeruginosa [6], 16 µg/mL; in [8], 0.5 µg/mL; in [9] it was 2 µg/mL.
Take `C[C@]1(/C=C/c2cncs2)[C@H](C(=O)O)N2C(=O)C[C@H]2S1(=O)=O`: the half-inhibitory concentration (IC50) against Beta-lactamase [11] was 45 µM; at Beta-lactamase [12], 5.4 µM; on Beta-lactamase [13], 0.54 µM; at Beta-lactamase [14] it was 1.3 µM; in [15], 50 µM; in experiment [16], greater than 10000 µM. Also, the half-maximal inhibitory concentration (IC50) in experiment [17] worked out at 8.5 µM; in experiment [18], 0.16 µM. The MIC in the experiment on Citrobacter freundii [4] is 8 µg/mL; in the experiment on Enterobacter cloacae [5], greater than 16 µg/mL; in the experiment on Pseudomonas aeruginosa [6], 16 µg/mL; with Escherichia coli [19], 1 µg/mL; in the experiment on Escherichia coli [20], 4 µg/mL.
`C[C@]1(/C=C\C(N)=O)[C@H](C(=O)O)N2C(=O)C[C@H]2S1(=O)=O`: the figures for the half-maximal inhibitory concentration (IC50) (with Bacillus licheniformis; in experiment [7]; in experiment [10]) were 3.4 µM, 0.13 µM and 1.2 µM, respectively. In addition, the MIC with Citrobacter freundii [4] stood at 2 µg/mL; in the experiment on Enterobacter cloacae [5], 4 µg/mL; in the experiment on Pseudomonas aeruginosa [6], 4 µg/mL; in experiment [8], 0.25 µg/mL; in [9], 2 µg/mL.
For the compound `C[C@]1(/C=C\Cl)[C@H](C(=O)[O-])N2C(=O)C[C@H]2S1(=O)=O.[Na+]`, the IC50 in the experiment on Bacillus licheniformis amounted to 6.6 µM; in experiment [7], 0.06 µM; in [10], 5.6 µM. Further, the MIC came out at 4 µg/mL in the experiment with Citrobacter freundii [4]; 4 µg/mL in the experiment with Enterobacter cloacae [5]; 4 µg/mL with Pseudomonas aeruginosa [6]; 0.25 µg/mL in experiment [8]; 1 µg/mL in experiment [9].
Turning to `C[C@]1(C=CC(N)=O)[C@H](C(=O)O)N2C(=O)C[C@H]2S1(=O)=O`, the results for the half-maximal inhibitory concentration (IC50) (in the experiment on Bacillus licheniformis; in experiment [7]; in experiment [10]) were 6 µM, 0.054 µM and 13 µM, respectively. In addition, in the experiment on Citrobacter freundii [21], the NA entry was “inactive”. Also, the MIC is 8 µg/mL in the experiment with Enterobacter cloacae [5], 16 µg/mL with Pseudomonas aeruginosa [6], less than 0.25 µg/mL in [8] and 0.5 µg/mL in [9].
For the compound `C[C@]1(/C=C\c2cncs2)[C@H](C(=O)[O-])N2C(=O)C[C@H]2S1(=O)=O.[Na+]`, the IC50 against Beta-lactamase [11] is 2.7 µM; at Beta-lactamase [12] it was 0.54 µM; against Beta-lactamase [13], 8.9 µM; against Beta-lactamase [14], 0.41 µM; in experiment [15], 4.8 µM; in experiment [16] it was greater than 10000 µM. Besides, the IC50 in experiment [17] turned out to be 13 µM; in experiment [18], 0.054 µM. Further, the MIC with Citrobacter freundii [4] is 16 µg/mL; in the experiment with Enterobacter cloacae [5] it was 16 µg/mL; with Pseudomonas aeruginosa [6] it was greater than 16 µg/mL; in the experiment with Escherichia coli [19], 0.5 µg/mL; in the experiment on Escherichia coli [20], 4 µg/mL.
`C[C@]1(/C=C\c2ccccn2)[C@H](C(=O)[O-])N2C(=O)C[C@H]2S1(=O)=O.[Na+]`: the half-maximal inhibitory concentration (IC50) came to 46 µM against Beta-lactamase [11]; 2.3 µM against Beta-lactamase [12]; 15 µM against Beta-lactamase [13]; 1 µM against Beta-lactamase [14]; 15 µM in experiment [22]; 4.5 µM in [15]. Also, the half-inhibitory concentration (IC50) is greater than 10000 µM in experiment [16], 15 µM in experiment [23], 19 µM in experiment [17] and 0.092 µM in experiment [18]. Moreover, the MIC is 8 µg/mL in the experiment on Citrobacter freundii [4]; 32 µg/mL in the experiment with Enterobacter cloacae [5]; greater than 16 µg/mL in the experiment with Pseudomonas aeruginosa [6]; 1 µg/mL in the experiment on Escherichia coli [19]; 4 µg/mL in the experiment with Escherichia coli [20].
Regarding `CCOC(=O)/C=C\[C@@]1(C)[C@H](C(=O)O)N2C(=O)C[C@H]2S1(=O)=O`, the IC50 against Beta-lactamase [11] was 61 µM; against Beta-lactamase [12], 2.9 µM; on Beta-lactamase [13], 15 µM; in experiment [17] it was 14 µM; in [18] it was 0.46 µM. In addition, the MIC in the experiment with Citrobacter freundii [24] is 4 µg/mL; in the experiment with Enterobacter cloacae [2], 8 µg/mL; with Pseudomonas aeruginosa [3], greater than 16 µg/mL; in [25], less than 0.25 µg/mL; in experiment [26], “Not Active”.
